Measured values published in ChEMBL document CHEMBL4330069, “Boosting the efficacy of anti-MRSA β-lactam antibiotics via an easily accessible, non-cytotoxic and orally bioavailable FtsZ inhibitor” (Eur J Med Chem, 2019).
pIC50: −log10 of the molar value. ≈ marks a conversion by molar mass, not a printed value. Calls of active or inactive are those of the source. No cut-off for these calls is given here.

Columns and labels:
[1] = molecular target: T1, Cell division protein FtsZ (Staphylococcus aureus) (UniProt P0A031); assay: Inhibition of Staphylococcus aureus N-terminal 6His-tagged FtsZ GTPase expressed in Escherichia coli BL21 (DE3) at 100 uM relative to control
T1 sequence (whole entry): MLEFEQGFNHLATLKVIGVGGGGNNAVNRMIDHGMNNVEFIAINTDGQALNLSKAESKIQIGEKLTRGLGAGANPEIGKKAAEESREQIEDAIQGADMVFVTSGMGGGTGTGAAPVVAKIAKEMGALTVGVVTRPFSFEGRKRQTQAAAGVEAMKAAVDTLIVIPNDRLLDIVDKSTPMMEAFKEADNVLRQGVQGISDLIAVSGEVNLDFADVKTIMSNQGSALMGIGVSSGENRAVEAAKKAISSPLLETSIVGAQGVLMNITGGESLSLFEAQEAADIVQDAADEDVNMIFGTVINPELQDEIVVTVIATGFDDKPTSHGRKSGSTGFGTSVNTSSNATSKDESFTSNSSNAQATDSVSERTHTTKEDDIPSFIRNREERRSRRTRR

Staphylococcus aureus [2] = assay: Synergistic bactericidal activity against Staphylococcus aureus ATCC BAA-41 at 1 to 16 times MIC in presence of methicillin up to 24 hrs by time kill assay; assay type: functional, organism-based
Method in brief: (§1)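 Colony of strain grown 16 h in CA-MH broth at 37 °C with shaking, diluted 100-fold and grown to mid-log (OD595 0.8), then set at 5×10^5 CFU/mL. […] Sampled at 0, 2.5, 5, 7.5, 21, 24 h, diluted and plated on drug-free CA-MH agar, 24 h at 37 °C; triplicates.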

[3] = Selective index, ratio of IC50 for mouse L929 cells to MIC for Staphylococcus aureus ATCC 29213
Method in brief: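 Selectivity index calculated as L929 IC50 (μM) divided by S. aureus MIC (μM).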

Staphylococcus aureus [4] = assay: Antibacterial activity against Staphylococcus aureus ATCC BAA-41 at […] after 24 hrs by time kill assay; assay type: functional, organism-based
Method in brief: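 Time-kill assay. S. aureus BAA-41 was grown in CA-MH broth to mid-log phase (OD595 0.8), then diluted to 5×10^5 CFU/mL. […] Samples were taken at 0–24 h and plated on drug-free CA-MH agar for 24 h. Triplicates.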

[5] = molecular target: T1, Cell division protein FtsZ (Staphylococcus aureus); assay: Inhibition of Staphylococcus aureus N-terminal 6His-tagged FtsZ GTPase expressed in Escherichia coli BL21 (DE3) at 50 uM relative to control
[6] = molecular target: T1, Cell division protein FtsZ (Staphylococcus aureus); assay: Inhibition of Staphylococcus aureus N-terminal 6His-tagged FtsZ polymerization expressed in Escherichia coli BL21 (DE3) at 100 uM relative to control
Method in brief: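 Purified S. aureus FtsZ polymerization with GTP, followed as light scattering (absorbance 600 nm) over time. Compound was tested at 12.5–100 µM against a 1% DMSO vehicle, and inhibition was read at 500 s. Triplicate.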

Escherichia coli = assay: Antibacterial activity against Escherichia coli ATCC 25922 by broth microdilution assay; assay type: functional
Method in brief: (§2)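 Broth microdilution per CLSI guidelines; compounds dissolved in DMSO; single agents tested; growth inhibition read by eye; run in duplicate (table footnote states at least triplicates).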

Staphylococcus aureus [7] = assay: Antibacterial activity against Staphylococcus aureus ATCC 29213 by broth microdilution assay; assay type: functional; method in brief: as §2
[8] = molecular target: T1, Cell division protein FtsZ (Staphylococcus aureus); assay: Inhibition of Staphylococcus aureus N-terminal 6His-tagged FtsZ GTPase expressed in Escherichia coli BL21 (DE3) at 30 uM relative to control
Staphylococcus aureus [9] = assay: Synergistic antibacterial activity against Staphylococcus aureus ATCC BAA-41 at 1 to 16 times MIC in presence of methicillin after 21 hrs by time kill assay; assay type: functional, organism-based; method in brief: as §1
Staphylococcus aureus [10] = assay: Bactericidal activity against Staphylococcus aureus ATCC BAA-41 assessed as log reduction in bacterial growth at 2 to 4 times MIC up to 7 hrs by time kill assay; assay type: functional
Method in brief: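 Mid-log S. aureus BAA-41 culture (OD595 0.8) diluted to 5×10^5 CFU/mL in CA-MH broth. […] Incubated at 37 °C with shaking at 250 rpm, sampled at 0, 2.5, 5, 7.5, 21 and 24 h, and plated on drug-free CA-MH agar for 24 h at 37 °C to count viable cells; triplicates.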

L929 = assay: Cytotoxicity against mouse L929 cells by MTS assay; assay type: cell-based
Method in brief: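 MTS assay on L929 mouse fibroblasts; IC50 reported as the average of three independent measurements.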

inhibition [1]: -15% | inhibition [5]: -29% | inhibition [6]: Active | MIC (Escherichia coli): > 64 µg/mL | MIC (Staphylococcus aureus [7]): 1.6 µM (≈ 0.569 µg/mL) | inhibition [8]: -47%
Compound: NC(=O)c1c(F)ccc(OCc2nc3cc(Cl)cnc3s2)c1F
Activity (Staphylococcus aureus [2]): Active | Selectivity Index [3]: >63 | Activity (Staphylococcus aureus [4]): Active | Activity (Staphylococcus aureus [9]): Active | log(activity) (Staphylococcus aureus [10]): > 4 | pIC50 (L929): < 4.00
